One data set has as its target FAM-Aβ42 (Homo sapiens, UniProt P05067). The format is biochemical. The note with it: for enhancement of CP-induced degradation of FAM-Aβ42 by anti-oxidants: compared with CP only group.
A further data set deals with mature iPS neurons. In words: Toxicity study with iPS neuronal cells. It is filed as cell-based. Particulars: 24 hours, Tuj-1 staining; for neuritic continuity of neurons treated with Aβ oligomers: Aβ Oligomer (20 μM). In a few lines: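 Neurons came from iPS cells differentiated from blood stem cells and were used as mature cultures 12 days after seeding. They were treated with Aβ oligomers (20 µM), with or without test compound. Neuronal morphology and neurite continuity were assessed by immunocytochemistry for Tuj-1, a neuronal class III β-tubulin marker.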

A short description of data set [1]: Fluorescence spectra of FAM-Aβ42 during incubation in PBS. It is filed as physicochemical. Particulars: PBS buffer, 0 to 60 minutes, peptide alone.
In another data set the test system is SH-SY5Y cells. In words: ApopTag fluorescein in situ apoptosis detection assay with Aβ42 oligomers. It is filed as cell-based. The note with it: Aβ oligomer (20 μM) and AO (2 μM), 24 hours, compared to the control group.
For data set [2], the system named is hippocampal CA1 area from mouse brain slides. As to the kind of experiment: Extracellular fEPSP recording in hippocampal CA1 of brain slices. The note with it: 1 hour. The procedure, abridged:
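In hippocampal slices, the Schaffer collateral pathway was stimulated once every 15 s with 0.1 ms current pulses. Field potentials were recorded extracellularly in the CA1 stratum radiatum. fEPSP was measured as the negative deflection of the voltage trace from baseline. Maximal amplitude was summarised for four groups: control, Aβ (1 µM), test compound (0.1 µM), and Aβ plus test compound.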

“Also recorded” adds a separate entry of the source.

This is an account of results in article PMC10350030 (bioRxiv, 2023).

Sequence of FAM-Aβ42 (P05067 672-713): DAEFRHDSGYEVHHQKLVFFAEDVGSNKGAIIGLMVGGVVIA

For the molecule `O=C(O)CN(CCN(CC(=O)O)CC(=O)O)CC(=O)O` [EDTA], at FAM-Aβ42 (Cu(II)/EDTA/Vc (1:10:20), control experiment), the “effect of EDTA on Cu/Vc-induced degradation of FAM-Aβ42” value was “inhibited the degradation”.
As for `O=C1O[C@H]([C@@H](O)CO)C(O)=C1O` [Vc, Vitamin C], the “degradation enhancement by Vc when incubated with AO” value at FAM-Aβ42 (AO/Vc versus AO) is on record as “no significant degradation enhancement”.
Take `COc1cc(/C=C/C(=O)CC(=O)/C=C/c2ccc(O)c(OC)c2)ccc1O` [curcumin]: the “enhancement of CP-induced degradation of FAM-Aβ42 by anti-oxidants” value (“enhancement … by anti-oxidants” for short) at FAM-Aβ42 was “neither of these anti-oxidants could enhance the degradation”.
`NCCc1ccc(O)c(O)c1` [dopamine]: the “enhancement … by anti-oxidants” value on FAM-Aβ42 is given as “neither of these anti-oxidants could enhance the degradation”.
The same measure, in the same setting: then `NC[C@H](O)c1ccc(O)c(O)c1` [norepinephrine], with “neither of these anti-oxidants could enhance the degradation”; and `Oc1ccc(/C=C/c2cc(O)cc(O)c2)cc1` [resveratrol], with “neither of these anti-oxidants could enhance the degradation”.
As to “Aβ oligomers: Aβ42 oligomers prepared from Aβ42 peptide in F12 media at 4°C for 24 hours [reference compound]”, the “neuritic continuity of neurons treated with Aβ oligomers” value in the data set with mature iPS neurons is “apparent broken neuritic segments”; with mature iPS neurons (listed as Aβ Oligomer), “loss of neuritic continuity”.
For “FAM-Aβ42: a fluorescent dye conjugated Aβ [reference compound]”, the “fluorescence intensity of FAM-Aβ42 during incubation (aggregation-induced fluorescence quenching)” value in data set [1] is on record as “gradually decreasing”.
In the case of ascorbate oxidase [AO], at FAM-Aβ42 (N2 gas bubbled into the incubation buffer before incubation), the “AO-mediated cleavage of FAM-Aβ42 under N2” value is on record as “considerably reduced”. Moreover, the “cleavage of FAM-Aβ42” value on FAM-Aβ42 (after 4 hours of incubation with AO) is listed as “more than 50%”. Also, the “level of cell apoptosis” value in the data set with SH-SY5Y cells is “significantly reduced”. In data set [2] (AO alone (0.1 µM)), the “change of fEPSP magnitude by AO alone” value was “did not cause significant changes”. In data set [2] (slices incubated with 1 µM Ab and 0.1 µM AO, mean ± SE), the “maximal fEPSP amplitude, Ab-AO group” value came to 3.61± 0.49 mV. Also, in the data set with mature iPS neurons (Aβ Oligomer (20 μM) and AO (2 μM)), the “neuritic continuity of neurons treated with Aβ oligomers mixed with AO” value is “no apparent broken segments; also recorded: normal length neurites”.
In the case of vitamin E, on FAM-Aβ42, the “enhancement … by anti-oxidants” value is “neither of these anti-oxidants could enhance the degradation”.
